High-throughput results (PubChem)
Sampled rows, rich in hits. Any-hit rate of the full collection: about 1.9%.
M4 antag: CHRM4 antagonism in calcium assay | 360,000 tested, 0.73% active | P08173 | AID 624125 | CHO-hM4 cells, ACh EC80, Fluo-8 calcium fluorescence | inhibition, % at 3 µM;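 active = inhibition above its plate's cutoff, the mean inhibition of sample wells plus 3 SD, cut at about 27% in these data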
Target sequence (P08173 whole entry, looked up): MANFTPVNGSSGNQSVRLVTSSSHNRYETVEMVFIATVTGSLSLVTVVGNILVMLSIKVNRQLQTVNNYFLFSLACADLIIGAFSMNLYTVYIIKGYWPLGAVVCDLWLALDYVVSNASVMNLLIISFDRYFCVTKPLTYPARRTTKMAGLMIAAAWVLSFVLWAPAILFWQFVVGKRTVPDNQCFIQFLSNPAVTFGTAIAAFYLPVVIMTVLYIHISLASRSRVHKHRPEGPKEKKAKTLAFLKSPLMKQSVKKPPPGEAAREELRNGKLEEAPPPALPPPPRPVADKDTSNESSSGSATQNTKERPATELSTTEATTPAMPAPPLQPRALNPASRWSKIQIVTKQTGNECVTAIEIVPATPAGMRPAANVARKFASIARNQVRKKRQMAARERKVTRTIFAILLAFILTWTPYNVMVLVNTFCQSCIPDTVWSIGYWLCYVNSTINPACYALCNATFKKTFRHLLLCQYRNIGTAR
M4 ag: CHRM4 agonism in calcium assay; P08173; 360,000 tested, 0.14% active; activation, % at 3 µM; AID 624127; CHO-K1 hM4/Gqi5, Fluo-8 calcium fluorescence; vehicle 0%, full acetylcholine response 100%;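 active = activation above the run mean over all test wells plus 3 SD, cut at about 32% in these data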;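 note: peak over basal fluorescence ratio per well then scaled between controls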
M5 PAM: CHRM5 positive allosteric modulation | P08912 | CHO-K1 hM5, Fluo-8 calcium, ACh EC20 PAM; 0% = ACh EC20, 100% = ACh EC100 | activation, % at 3 µM | 360,000 tested, 0.3% active | AID 624038;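 active = activation above the run cutoff, the mean activation of all test compounds plus 3 SD, cut at about 18% in these data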
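Replicates: One well per compound, no replicates | System: Human M5 receptor in CHO-K1 cells | Benchmarks: Low control EC20 acetylcholine (0%), high control EC100 acetylcholine (100%) | Probe or stimulus: Acetylcholine, EC20 level | Times: Fluo-8 loading 80 min at 37 °C plus 30 min room temperature | Signal: Intracellular calcium via Fluo-8 fluorescence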
M4 PAM: positive allosteric modulators of human muscarinic M4 receptor. P08173. CHO-K1 hM4/Gqi5, Fluo-8 calcium fluorescence, ACh EC20; 0% = ACh EC20, 100% = maximal ACh. activation, % at 3 µM. 360,000 tested, 0.4% active;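 active = activation above its plate's cutoff, the mean activation of sample wells plus 3 SD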
CHRM5 agonist: agonists of human muscarinic M5 receptor (CHRM5). P08912. CHO-K1 hM5 cells, Fluo-8 calcium fluorescence; 0% DMSO wells, 100% maximal acetylcholine response. activation, % at 3 µM. 360,000 tested, 0.19% active;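 active = activation above the run's mean over test compounds plus 3 SD, cut at about 23% in these data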;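 note: signal is peak over basal fluorescence ratio across the kinetic read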
CHRM5 antagonist: CHRM5 antagonism in calcium assay; CHO-hM5 cells, Fluo-8 calcium fluorescence, ACh EC80; 360,000 tested, 0.59% active; inhibition, % at 3 µM; P08912;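 active = inhibition above a per-plate cutoff, the mean of that plate's test compounds plus 3 SD, cut at about 27% in these data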
Each line names hits and unclear results; the compound was inactive in the other large screens.

COCC(C)NC(=O)CSc1ncnc2sc(-c3ccccc3)cc12 (stereo not drawn)	none
O=C(/C=N/O)Nc1ccc2sc3ccccc3c2c1	none
CCCc1cc(=O)oc2cc(OCc3cc(OC)c(OC)c(OC)c3)c(Cl)cc12	none
O=C(NNc1ccccc1)Nc1cc(Cl)ccc1Cl	M5 PAM 19
CC(C)Cc1ccc(C(C)C(=O)Nc2ccccc2O)cc1 (stereo not drawn)	M4 antag 38.2, M4 ag 42.9, CHRM5 agonist 40.7, CHRM5 antagonist 50.5
CN(C)CCCN(C(=O)c1cc(-c2cccs2)nc2ccccc12)c1nc2c(F)cccc2s1	M4 antag 27.2
CC(C)Cc1ccc([C@H](C)C(=O)O)cc1	none
COc1ccc(CCN2C(=NC(=O)C(C)C)SC3CS(=O)(=O)CC32)cc1 (stereo not drawn)	none
CCCNC(=O)C1(C)CCCN(Cc2cccc(C#N)c2)C1 (stereo not drawn)	none
O=C(CN1CCCC1=O)NC1CCCc2c1cnn2-c1cc(F)cc(F)c1 (stereo not drawn)	M5 PAM 19
O=C(CN1C(=O)CCS(=O)(=O)c2ccccc21)Nc1ccc(Cl)cc1	none
COc1ccc(NC(=O)C(c2ccccc2)c2ccccc2)cn1	none
CCCCOC(=O)CCc1c(C)[nH]c(=O)c(C#N)c1C	M4 PAM 26.1
Cc1ccc(C2(C)NC(=O)N(CC(=O)Nc3cc(S(=O)(=O)N(C)C)ccc3C)C2=O)cc1 (stereo not drawn)	none
Cc1cccc(N(C(=O)c2snc(C(N)=O)c2N)C(C(=O)NCC2CCCO2)c2ccc(N(C)C)cc2)c1C (stereo not drawn)	none
Cc1ccc(NC(=O)c2cc(C(=O)c3cc(Cl)ccc3O)cn(-c3ccc(C)cc3)c2=O)cc1	none
COc1ccc(C(=O)C2CCCN(C(=O)Cn3nc(C)cc3C)C2)cc1F (stereo not drawn)	M4 antag 29
Cc1c(OCc2ccccc2)c(=O)ccn1Cc1ccc(Cl)cc1	none
Cc1ccccc1OCC(=O)Nc1ccc(S(=O)(=O)Nc2onc(C)c2C)cc1	M5 PAM 22
CN(CC1CCCN(CCc2ccccc2F)C1)C(=O)c1cc2ccccc2o1 (stereo not drawn)	M4 antag 37.4
Cc1oc2c(c(=O)c1C)C(=O)CC(c1ccccc1)C2 (stereo not drawn)	CHRM5 antagonist 42.9
Cc1c(O)cc2c(c1O)C(=O)CC(c1ccccc1)O2 (stereo not drawn)	M4 antag 94, M4 ag 60, CHRM5 agonist 47, CHRM5 antagonist 84
COC(=O)[C@@]12C[C@@H](CC(=O)N3CCCCC3)C(=O)N(CCc3ccc(OC)c(OC)c3)C1=CCC(C)(C)C2	none
O=C1CC(N(O)c2ccccc2)C(=O)N1c1cc(Cl)cc(Cl)c1 (stereo not drawn)	CHRM5 agonist 30.4
C=CCN1CN(Cc2ccco2)CNC1=S	none
CC1CCC(C(C)C)C(OC(=O)C[n+]2cc(-c3ccc(Cl)cc3)n3c2CCC3)C1 (stereo not drawn)	M4 antag 28.7, CHRM5 antagonist 53.4
C/C(=N\NC(=S)NC(C)C)c1ccc(Cl)s1	M4 antag 27.3
CCOC(=O)C1CCCN(CC(=O)c2ccc(F)cc2)C1 (stereo not drawn)	CHRM5 agonist 27
Cc1ccc(NC(=O)c2ccccc2NS(=O)(=O)c2ccc(F)cc2)cc1S(=O)(=O)N1CCCCC1	CHRM5 antagonist 35
CSCCC(NC(=O)c1ccco1)c1nc2ccccc2[nH]1 (stereo not drawn)	none
CC1CCN(CCOc2ccc(C(=O)c3ccccc3)cc2)CC1	M4 antag 43
Cc1[nH]c2ccccc2c1C(=O)CSc1nc2ccccc2c(=O)n1CCCN1CCOCC1	M4 antag 27
CCCN(CCO)CCCc1ccccc1	none
Cc1ccnc(NS(=O)(=O)c2ccc(NC(=O)c3ccc(N4C(=O)CCC4=O)cc3)cc2)n1	none
CCNc1nc(CN2CCCCC2)nc2scc(-c3ccccc3)c12	M4 antag 27
Cc1ccc(CNC(=O)CSc2nnc(CNC(=O)c3ccccc3)o2)cc1	M4 PAM 23
CN(C)c1ccc(C(=O)N=c2sccn2C)cc1[N+](=O)[O-]	none
COc1ccc(OC)c(S(=O)(=O)N2CCC(C(=O)N(C)Cc3ccccc3)CC2)c1	none
Cc1ccc(F)cc1CNC(=O)C1CCC(=O)N(CCc2ccccc2)C1 (stereo not drawn)	none
CCc1nnc(NC(=O)CCN(c2cc(C)cc(C)c2)S(=O)(=O)c2ccc(Cl)cc2)s1	M5 PAM 19.2
Cc1ccc(NC(=O)CSCc2nc3c(nnn3Cc3ccc(F)cc3)c(=O)[nH]2)c(C)c1	M5 PAM 21
COc1ccc(CN(CC(=O)NCc2ccc3c(c2)OCO3)C(=O)c2csnn2)cc1	none
CCC(C(=O)N1CCCCCC1)n1nc(C)n2c(cc3occc32)c1=O (stereo not drawn)	none
COc1cc(OC)cc(-c2c(-c3ccc(F)cc3)c3cc(-c4cnc(OC)nc4)ccc3n2C)c1	none
CCN(CC)S(=O)(=O)c1cc(NC(=O)CSCc2c(C)noc2C)ccc1C	none
S=C(NCc1ccco1)Nc1cc(Cl)c(Cl)cc1Cl	CHRM5 antagonist 33
COC(=O)COc1ccc(S(=O)(=O)NCc2ccncc2)cc1	CHRM5 antagonist 27.9
COc1cc(/C=C2/SC(=Nc3ccc(O)cc3)NC2=O)cc(OC)c1O	none
Cc1ccccc1NC(=O)Cc1nc(COC(=O)c2nccnc2N)cs1	none
CN1c2ccccc2-c2nc3ccccc3n2C1c1cccs1 (stereo not drawn)	M5 PAM 18.5
O=[N+]([O-])c1cccc(-c2nnc(C3CC3)o2)c1	M5 PAM 36
COc1ccc(S(=O)(=O)N2CCCC2CNC(=O)C(=O)NCc2cccs2)cc1 (stereo not drawn)	none
COc1ccccc1CCn1cnc(Cc2ccccc2)c1C(C)C	M4 antag 33
O=C(NCc1ccc(F)cc1)C1C2C=CC3(CN(Cc4cccnc4)C(=O)C13)O2 (stereo not drawn)	M4 PAM 28
CC1(c2nnnn2Cc2ccccc2)CCC(=O)N1CCc1ccccc1F (stereo not drawn)	none
N#C/C(=C/c1ccc(N2CCOCC2)o1)C(=O)NC1CCCCC1	CHRM5 agonist 31
O=C(CCC(=O)OCC(F)(F)C(F)F)Nc1ccccc1F	none
CCOC(=O)CN(C(=O)CSc1nnc(CNc2ccc(F)cc2)n1C)c1ccccc1	M4 PAM 18
CC(=O)Nc1ccc(-n2c(=O)c3ccccc3c3ccccc3c2=O)cc1	none
